# In ChEMBL document CHEMBL1139082, “A potent and orally active HIV-1 integrase inhibitor” (Bioorg Med Chem Lett, 2007):
# Active and inactive are the calls of the source. The rule behind the calls is not given here.
# Target: Human immunodeficiency virus type 1 integrase (Human immunodeficiency virus 1, UniProt Q7ZJM1)
# Test: Inhibition of HIV1 recombinant integrase catalyzed strand transfer activity
# Conditions: not given
# Sequence of Human immunodeficiency virus type 1 integrase (Q7ZJM1 whole entry): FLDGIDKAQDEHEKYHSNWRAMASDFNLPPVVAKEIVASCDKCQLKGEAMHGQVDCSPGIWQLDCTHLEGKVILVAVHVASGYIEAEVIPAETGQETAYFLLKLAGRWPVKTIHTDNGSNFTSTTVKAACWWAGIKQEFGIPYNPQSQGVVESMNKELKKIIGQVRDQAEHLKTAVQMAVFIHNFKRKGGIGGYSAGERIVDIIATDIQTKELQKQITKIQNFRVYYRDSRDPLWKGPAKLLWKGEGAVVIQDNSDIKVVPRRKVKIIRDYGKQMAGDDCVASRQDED
row,Compound,IC50
1,CNC(=O)Cc1ccccc1CNC(=O)c1nc(N2CCCCS2(=O)=O)c2cccnc2c1O,7 nM
2,CNC(=O)c1cc(F)ccc1CNC(=O)c1ncc2cccnc2c1O,51 nM

# System: Human immunodeficiency virus 1
# Test: Antiviral activity against HIV1 3B in MT4 cells assessed as decrease in HIV1 p24 core antigen in presence of FBS
# Type: functional
# Conditions: Human immunodeficiency virus 1, 3B
# Outline: (§1)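 MT-4 human T-lymphoid cells infected with HIV-1 IIIb, cultured with increasing inhibitor concentrations; readout is the decrease in p24 core antigen. IC95 is the concentration giving 95% inhibition of viral growth versus control. Line 1 used 10% fetal bovine serum; line 2 used 50% normal human serum. n ≥ 2; lower limit ~7 nM; SD ~2-fold.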
row,Compound,IC95
1,O=C(NCc1ccc(F)cc1)c1nc(N2CCCCS2(=O)=O)c2cccnc2c1O,15 nM
2,CNC(=O)Cc1ccccc1CNC(=O)c1nc(N2CCCCS2(=O)=O)c2cccnc2c1O,109 nM

# System: Human immunodeficiency virus 1
# Test: Antiviral activity against HIV1 3B in MT4 cells assessed as decrease in HIV1 p24 core antigen in presence of normal human serum
# Type: functional
# Conditions: Human immunodeficiency virus 1, 3B
# Outline: as §1
row,Compound,IC95
1,O=C(NCc1ccc(F)cc1)c1nc(N2CCCCS2(=O)=O)c2cccnc2c1O,102 nM
2,O=C(NCc1ccc(F)cc1)c1ncc2cccnc2c1O,5000 nM
3,CNC(=O)Cc1ccccc1CNC(=O)c1nc(N2CCCCS2(=O)=O)c2cccnc2c1O,438 nM
4,CNC(=O)c1cc(F)ccc1CNC(=O)c1ncc2cccnc2c1O,1040 nM

# System: not listed separately
# Test: Partition coefficient, log P at pH 7.4
# Type: physicochemical
# Conditions: octanol/water
# Outline: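 Octanol/buffer partition measured by HPLC at each compound's maximum absorbance. Log P = log[(octanol area × octanol dilution)/(buffer area × buffer dilution)].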
row,Compound,logD
1,O=C(NCc1ccc(F)cc1)c1nc(N2CCCCS2(=O)=O)c2cccnc2c1O,2.1
2,O=C(NCc1ccc(F)cc1)c1ncc2cccnc2c1O,2.4
3,CNC(=O)Cc1ccccc1CNC(=O)c1nc(N2CCCCS2(=O)=O)c2cccnc2c1O,1
4,CNC(=O)c1cc(F)ccc1CNC(=O)c1ncc2cccnc2c1O,1.4

# System: not listed separately
# Test: Solubility at pH 7.4 by equilibrium solubility assay
# Type: physicochemical
# Conditions: buffer
# Outline: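 Crystalline drug was suspended in 10 mM sodium phosphate, pH 7.4, and equilibrated at room temperature for 5 days. Aliquots were centrifuged 15,000 rpm for 15 min. Solution concentration was measured by HPLC at days 2 and 5 and taken as solubility.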
row,Compound,Solubility
1,O=C(NCc1ccc(F)cc1)c1nc(N2CCCCS2(=O)=O)c2cccnc2c1O,0.21 µg/mL

# System: not listed separately
# Test: Oral bioavailability in rat at 10 mg/kg
# Type: ADME, organism-based
# Conditions: in vivo
# Outline: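 Sodium salt was ground and given orally to rats at 10 mg/kg as a 1% aqueous methylcellulose solution/suspension. Percent bioavailability was taken after oral administration.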
row,Compound,bioavailability
1,O=C(NCc1ccc(F)cc1)c1nc(N2CCCCS2(=O)=O)c2cccnc2c1O,41%

# System: not listed separately
# Test: Oral bioavailability in dog at 1 mg/kg
# Type: ADME, organism-based, Canis lupus familiaris
# Conditions: in vivo
# Outline: (§2)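 Sodium salt was ground and given orally at 1 mg/kg to dogs and rhesus monkeys as a 0.5% aqueous methylcellulose suspension. Percent bioavailability was taken after oral administration.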
row,Compound,bioavailability
1,O=C(NCc1ccc(F)cc1)c1nc(N2CCCCS2(=O)=O)c2cccnc2c1O,24%

# System: not listed separately
# Test: Oral bioavailability in rhesus monkey at 1 mg/kg
# Type: ADME, organism-based, Macaca mulatta
# Conditions: in vivo
# Outline: as §2
row,Compound,bioavailability
1,O=C(NCc1ccc(F)cc1)c1nc(N2CCCCS2(=O)=O)c2cccnc2c1O,51%

# System: not listed separately
# Test: Half life in rat at 2 mg/kg, iv
# Type: ADME, organism-based
# Set-up: dose 2 mg/kg, route intravenous
# Conditions: in vivo
# Outline: (§3)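 Rats received the sodium salt intravenously at 2 mg/kg, dissolved in DMSO. Half-life (h) and clearance (mL/min/kg) were derived after iv administration.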
row,Compound,half-life
1,O=C(NCc1ccc(F)cc1)c1nc(N2CCCCS2(=O)=O)c2cccnc2c1O,1.2 h

# System: not listed separately
# Test: Half life in dog at 1 mg/kg, iv
# Type: ADME, organism-based, Canis lupus familiaris
# Set-up: dose 1 mg/kg, route intravenous
# Conditions: in vivo
# Outline: (§4)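 Dog and rhesus monkeys were given sodium salt intravenously at 1 mg/kg, dissolved in DMSO. Half-life (h) and clearance (mL/min/kg) were derived from plasma concentrations after iv dosing.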
row,Compound,half-life
1,O=C(NCc1ccc(F)cc1)c1nc(N2CCCCS2(=O)=O)c2cccnc2c1O,2.9 h

# System: not listed separately
# Test: Half life in rhesus monkey at 1 mg/kg, iv
# Type: ADME, organism-based, Macaca mulatta
# Set-up: dose 1 mg/kg, route intravenous
# Conditions: in vivo
# Outline: as §4
row,Compound,half-life
1,O=C(NCc1ccc(F)cc1)c1nc(N2CCCCS2(=O)=O)c2cccnc2c1O,0.7 h

# System: not listed separately
# Test: Clearance in rat at 2 mg/kg, iv
# Type: ADME, organism-based
# Set-up: dose 2 mg/kg, route intravenous
# Conditions: in vivo
# Outline: as §3
row,Compound,clearance
1,O=C(NCc1ccc(F)cc1)c1nc(N2CCCCS2(=O)=O)c2cccnc2c1O,2.8 mL/min/kg

# System: not listed separately
# Test: Clearance in dog at 1 mg/kg, iv
# Type: ADME, organism-based, Canis lupus familiaris
# Set-up: dose 1 mg/kg, route intravenous
# Conditions: in vivo
# Outline: as §4
row,Compound,clearance
1,O=C(NCc1ccc(F)cc1)c1nc(N2CCCCS2(=O)=O)c2cccnc2c1O,2 mL/min/kg

# System: not listed separately
# Test: Clearance in rhesus monkey at 1 mg/kg, iv
# Type: ADME, organism-based, Macaca mulatta
# Set-up: dose 1 mg/kg, route intravenous
# Conditions: in vivo
# Outline: as §4
row,Compound,clearance
1,O=C(NCc1ccc(F)cc1)c1nc(N2CCCCS2(=O)=O)c2cccnc2c1O,6.6 mL/min/kg

# System: Plasma
# Test: Fraction unbound in human plasma after 30 mins by ultracentrifugation method
# Type: ADME, cell-free
# Conditions: 0.5 h
# Outline: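 14C-labelled compound was spiked into human plasma (pH 7.4) at final 1, 5 and 20 µM and incubated 30 min at 37 °C. Ultracentrifugation at 180,000g, 37 °C, overnight (~18 h). Supernatant aliquots were counted by liquid scintillation with quench correction; fu (%) = dpm in protein-free fraction / dpm in original plasma × 100.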
row,Compound,Activity
1,O=[14C](NCc1ccc(F)cc1)c1nc(N2CCCCS2(=O)=O)c2cccnc2c1O,1.5%
2,CNC(=O)c1cc(F)ccc1CN[14C](=O)c1nc(N2CCCCS2(=O)=O)c2cccnc2c1O,15%

# System: Human immunodeficiency virus 1
# Test: Antiviral activity against HIV1 with integrase […] mutant
# Type: functional, organism-based
# Conditions: not given
# Outline: (§5)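 HIV-1 carrying site-directed integrase mutations (mutations first seen in serial cell-culture passage under integrase inhibitors) tested in cell culture. Activity is expressed as fold loss in efficacy relative to wild-type virus.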
row,Compound,Activity
1,O=C(NCc1ccc(F)cc1)c1nc(N2CCCCS2(=O)=O)c2cccnc2c1O,Active

# System: Human immunodeficiency virus 1
# Test: Antiviral activity against HIV1 with integrase V151l mutant
# Type: functional, organism-based
# Conditions: not given
# Outline: as §5
row,Compound,Activity
1,O=C(NCc1ccc(F)cc1)c1nc(N2CCCCS2(=O)=O)c2cccnc2c1O,Active

# System: Human immunodeficiency virus 1
# Test: Antiviral activity against HIV1 with integrase F121Y mutant
# Type: functional, organism-based
# Conditions: not given
# Outline: as §5
row,Compound,Activity
1,O=C(NCc1ccc(F)cc1)c1nc(N2CCCCS2(=O)=O)c2cccnc2c1O,Active

# System: Human immunodeficiency virus 1
# Test: Antiviral activity against HIV1 with integrase T125K mutant
# Type: functional, organism-based
# Conditions: not given
# Outline: as §5
row,Compound,Activity
1,O=C(NCc1ccc(F)cc1)c1nc(N2CCCCS2(=O)=O)c2cccnc2c1O,Active

# System: Human immunodeficiency virus 1
# Test: Antiviral activity against HIV1 with integrase T66l/M154l mutant
# Type: functional, organism-based
# Conditions: not given
# Outline: as §5
row,Compound,Activity
1,O=C(NCc1ccc(F)cc1)c1nc(N2CCCCS2(=O)=O)c2cccnc2c1O,Active

# System: Human immunodeficiency virus 1
# Test: Antiviral activity against HIV1 with integrase T66l/S153Y mutant
# Type: functional, organism-based
# Conditions: not given
# Outline: as §5
row,Compound,Activity
1,O=C(NCc1ccc(F)cc1)c1nc(N2CCCCS2(=O)=O)c2cccnc2c1O,Active

# System: Human immunodeficiency virus 1
# Test: Antiviral activity against HIV1 with integrase N155S mutant
# Type: functional, organism-based
# Conditions: not given
# Outline: as §5
row,Compound,Activity
1,O=C(NCc1ccc(F)cc1)c1nc(N2CCCCS2(=O)=O)c2cccnc2c1O,Active

# Species on record: Homo sapiens
# Test: Protein binding in human plasma by ultrafiltration method
# Conditions: read-out: PB (converted)
row,Compound,fraction unbound
1,O=C(NCc1ccc(F)cc1)c1ncc2cccnc2c1O,0.01
2,CNC(=O)Cc1ccccc1CNC(=O)c1nc(N2CCCCS2(=O)=O)c2cccnc2c1O,0.08
3,CNC(=O)c1cc(F)ccc1CNC(=O)c1ncc2cccnc2c1O,0.02
